# Reference: ChEMBL document CHEMBL3351317 (J Med Chem, 2014)
# Assays:
# [1] = Distribution coefficient, log D between 1-octonol and aqueous phosphate buffer at pH 7.4; assay type: physicochemical; conditions: 1-octanol/aqueous phosphate buffer
# How it was run: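 logD measured as distribution between 1-octanol and aqueous phosphate buffer, pH 7.4.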
# [2] = Intrinsic clearance in rat hepatocytes assessed per million cells; assay type: ADME, cell-based, Hepatocyte; conditions: read-out: CLH
logD [1],hepatocyte CLint [2] [µL/min/1e6 cells],SMILES
2.6,–,C[C@@H]1CN(c2nnc(C(F)(F)F)o2)CCN1c1ncc(OCc2ccc(S(C)(=O)=O)cc2C#N)cn1
2.8,–,C[C@@H]1CN(c2nnc(C(F)(F)F)o2)CCN1c1ncc(OCc2ccc(C#N)cc2C#N)cn1
3.8,–,C[C@@H]1CN(c2nnc(C(F)(F)F)o2)CCN1c1ncc(OCc2ccc(C#N)cc2F)cn1

# Further lines, the compound ahead of its results:
SMILES,logD [1],hepatocyte CLint [2] [µL/min/1e6 cells]
C[C@@H]1CN(c2nnc(C(F)(F)F)o2)CCN1c1ncc(OCc2ccc(S(C)(=O)=O)cc2F)cn1,3,–
C[C@@H]1CN(c2nnc(C(F)(F)F)o2)CCN1c1ncc(OCc2ccc(S(C)(=O)=O)cc2)cn1,2.8,–
C[C@@H]1CN(c2nnc(C(F)(F)F)o2)CCN1c1ncc(OCc2ccc(CS(C)(=O)=O)cc2)cn1,2.6,–
C[C@@H]1CN(c2nnc(C(F)(F)F)o2)CCN1c1ncc(OCc2ccc(-n3cnnn3)cc2F)cn1,3.6,–
C[C@@H]1CN(c2nnc(C(F)(F)F)o2)CCN1c1ncc(OCc2ccc(CS(C)(=O)=O)cc2F)cn1,2.9,9
C[C@@H]1CN(c2nnc(C(F)(F)F)o2)CCN1c1ncc(OCc2ccc(OS(C)(=O)=O)cc2F)cn1,3.7,–
C[C@@H]1CN(c2nnc(C(F)(F)F)o2)CCN1c1ncc(OCc2ccc(C[S+](C)[O-])cc2F)cn1 (some centres not stated),2.6,53
